Assay in all cases: chemiluminescence
Holding throughout (assay type): binding

In one assay the target is T1, EcYcgR (Escherichia coli, UniProt P76010).
T1 sequence (P76010 1-244): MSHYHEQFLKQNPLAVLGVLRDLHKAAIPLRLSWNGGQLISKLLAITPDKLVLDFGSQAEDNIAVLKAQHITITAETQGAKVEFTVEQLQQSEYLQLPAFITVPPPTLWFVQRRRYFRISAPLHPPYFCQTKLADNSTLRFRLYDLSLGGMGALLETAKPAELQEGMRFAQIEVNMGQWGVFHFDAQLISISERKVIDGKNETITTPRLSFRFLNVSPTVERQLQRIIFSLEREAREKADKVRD
Summed up: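 Then 20 µL of 60 µM coelenterazine-h (in HEPES/KCl/300 mM ascorbate, equilibrated at RT for at least 30 min) was injected. Total luminescence was integrated for 10 s after a 3 s delay at 28 °C.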

The target of another assay is TuYcgR. The conditions noted are these: read-out: KD^a; 50 nM protein; 50 mM HEPES pH 7.2, 100 mM KCl, 10 mM DTT, 0.1% BSA; 28 °C. Summed up: (§1)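 Purified from E. coli co-expressing the c-di-GMP phosphodiesterase PdeH. Biosensor (YcgR domain inserted at the 91/92 site of split RLuc8) at 50 nM with c-di-GMP in 100 µL, equilibrated ≥10 min at 28 °C. Injected 20 µL of 60 µM coelenterazine-h in 50 mM HEPES pH 7.2, 100 mM KCl, 300 mM ascorbate. Total luminescence integrated 10 s after a 3 s delay.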

Another assay deals with DnYcgR. As to conditions: read-out: KD^a; 50 nM protein; 50 mM HEPES pH 7.2, 100 mM KCl, 10 mM DTT, 0.1% BSA; 28 °C. Summed up: as §1
Another assay has as its target CpYcgR. As to conditions: read-out: KD^a; 50 nM protein; 50 mM HEPES pH 7.2, 100 mM KCl, 10 mM DTT, 0.1% BSA; 28 °C. Summed up:
as §1

For a further assay, the target named is TmYcgR. As to conditions: read-out: KD^a; 50 nM protein; 50 mM HEPES pH 7.2, 100 mM KCl, 10 mM DTT, 0.1% BSA; 28 °C. Summed up:
as §1

In the next assay the target is TcYcgR. As to conditions: read-out: KD^a; 50 nM protein; 50 mM HEPES pH 7.2, 100 mM KCl, 10 mM DTT, 0.1% BSA; 28 °C. Summed up: as §1
Another assay addresses ToYcgR. The conditions noted are these: read-out: KD^a; 50 nM protein; 50 mM HEPES pH 7.2, 100 mM KCl, 10 mM DTT, 0.1% BSA; 28 °C. Summed up: as §1
The next assay addresses BtYcgR. As to conditions: read-out: KD^a; 50 nM protein; 50 mM HEPES pH 7.2, 100 mM KCl, 10 mM DTT, 0.1% BSA; 28 °C. Summed up:
as §1

For another assay, the target named is TbYcgR. The conditions noted are these: read-out: KD^a; 50 nM protein; 50 mM HEPES pH 7.2, 100 mM KCl, 10 mM DTT, 0.1% BSA; 28 °C. Summed up: as §1
The target of another assay is CbYcgR. The conditions noted are these: read-out: KD^a; 50 nM protein; 50 mM HEPES pH 7.2, 100 mM KCl, 10 mM DTT, 0.1% BSA; 28 °C. Summed up:
as §1

A further assay concerns the target PtYcgR. The conditions noted are these: read-out: KD^a; 50 nM protein; 50 mM HEPES pH 7.2, 100 mM KCl, 10 mM DTT, 0.1% BSA; 28 °C. Summed up: as §1
The target in another assay is BvYcgR. The conditions noted are these: read-out: KD^a; 50 nM protein; 50 mM HEPES pH 7.2, 100 mM KCl, 10 mM DTT, 0.1% BSA; 28 °C. Summed up: as §1

A value given as a limit tells only on which side of the number the result lay.

In general, Kd refers to the concentration at which binding is half-saturated.

As for `Nc1nc2c(ncn2[C@@H]2O[C@@H]3COP(=O)(O)O[C@H]4[C@@H](O)[C@H](n5cnc6c(=O)[nH]c(N)nc65)O[C@@H]4COP(=O)(O)O[C@H]3[C@H]2O)c(=O)[nH]1` [c-di-GMP], the Kd at EcYcgR was 354 ± 18 nM; at TuYcgR, under 50 nM; on DnYcgR, 303 ± 15 nM; at CpYcgR it was under 50 nM; at TmYcgR it was under 50 nM; on TcYcgR it was 59 ± 2 nM. Moreover, the Kd on ToYcgR is 379 ± 23 nM; on BtYcgR, 286 ± 17 nM; on TbYcgR it was under 50 nM; on CbYcgR it was under 50 nM; at PtYcgR, under 50 nM; at BvYcgR, 105 ± 2 nM.

Source of the values: PMC6054565 (ACS chemical biology, 2018).
